# Compounds with a hit are over-represented: about 4% of the library has one in this group of screens.
# Statin myotox sup: suppressors of simvastatin-induced myotoxicity in C2C12 myotubes; ATP luminescence, 48 h; scaled: DMSO 0, geranylgeraniol control 100; AID 602340; rescue of ATP level, % at 7.49 µM; 330,000 compounds, 0.78% hits;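 active means mean ATP rescue above about 67%, or every replicate alone reaching that limit, limit read from the data, passing the limit was not always enough; inconclusive means no clear call, values can overlap the other calls; inactive means mean under the limit and some replicate under it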;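 further: myotubes were challenged with 10 µM simvastatin during compound exposure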
# Ecoli rRNA inh: inhibits bacterial ribosomal RNA function over humanized ribosomes; AID 720706; GFP signal change (wild-type ribosome), % (test concentration not listed); E. coli WT GFP vs humanized-ribosome RFP mutants, fluorescence, 24 h; stronger effect = lower value; DMSO median 0, no signal -100; 350,000 compounds, 1.6% hits;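 active means significant combined selectivity score with lowered wild-type GFP, culture density cut under 30%, mutant RFP and density less affected; inactive means any of these conditions unmet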
# FN deposit inh: fibronectin deposition inhibition; AH1F fibroblasts, Alexa488-fibronectin deposition fluorescence, overnight; inhibition, % at 12.6 µM; 350,000 compounds, 0.086% hits; AID 743247;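 active means mean inhibition across replicates of 30% or more, regardless of how many single replicates reach that level; inconclusive means mean under 30% yet at least half of replicates reach 30%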;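 further: positive control wells lacked labelled fibronectin entirely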
#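 Material: AH1F fibroblasts assembling fluorescent fibronectin matrix; amount: 10000 AH1F cells/well; medium: DMEM, 2% serum; reagent: Alexa488-fibronectin, 24 nM final in well; dosing: single compound dose, delivered by pin transfer; incubation: 1 h adhesion, overnight exposure; detection: fluorescence after three HBSS washes, excitation 485 nm, emission 525 nm; measure: fibronectin deposition inhibition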
# E-selectin induc: E-selectin induction on HUVECs; AID 686992; P16581; 260,000 compounds, 0.37% hits; activation, % at 7.58 µM; HUVEC E-selectin immunofluorescence imaging; normalized: neutral wells 0, TNF-alpha wells 100;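 active means mean E-selectin-positive cell signal at least 10% of the positive control, reached in at least 60% of replicates, without over 20% cell loss; inconclusive means no rule given, readout overlaps actives, possibly toxicity-flagged; inactive means the rest, including those meeting only one limit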
#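 Test system: HUVEC; input: 3,000 HUVEC/well; measured by: immunofluorescence imaging; read-out: % PE-positive cells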
# SIRT5 block: inhibitors of human sirtuin-5 desuccinylase; Q9NXA8; Purified SirT5, succinyl-peptide AMC, trypsin-coupled fluorescence; inhibition, % at 15 µM; 330,000 compounds, 1.1% hits; in the data active means inhibition above about 15%; inconclusive means no clear call, values can overlap the other calls
# Target sequence (Q9NXA8 whole entry, looked up): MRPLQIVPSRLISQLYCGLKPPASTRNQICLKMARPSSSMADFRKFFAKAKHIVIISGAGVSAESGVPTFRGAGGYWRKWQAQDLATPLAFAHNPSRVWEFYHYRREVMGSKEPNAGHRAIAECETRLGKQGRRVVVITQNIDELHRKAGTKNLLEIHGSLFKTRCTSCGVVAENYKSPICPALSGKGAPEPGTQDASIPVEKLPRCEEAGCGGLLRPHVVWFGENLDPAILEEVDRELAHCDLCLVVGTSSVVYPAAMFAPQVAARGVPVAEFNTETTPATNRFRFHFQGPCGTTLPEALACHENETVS
# FGF22 binding: binders of recombinant human FGF22 by thermal shift. Q9HCT0. SYPRO orange fluorescence; percent of sucrose octasulfate shift, DMSO zero. activity (Tm shift, normalised), % at 9.99 µM. 340,000 compounds, 1.5% hits. AID 651658;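 active means mean Tm shift, scaled 0 neutral to 100 positive control, at about 1.3% or above, every replicate too, limit read from the data; inconclusive means no clear call, values can overlap the other calls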
# Target sequence (Q9HCT0 whole entry, looked up): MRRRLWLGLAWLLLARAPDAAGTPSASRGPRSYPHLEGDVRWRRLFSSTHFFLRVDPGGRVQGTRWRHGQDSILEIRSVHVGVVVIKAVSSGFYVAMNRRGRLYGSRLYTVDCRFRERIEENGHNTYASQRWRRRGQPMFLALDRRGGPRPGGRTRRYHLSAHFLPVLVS
# Active calls of the source: *; ? = inconclusive; / = no result shown.
SMILES,Statin myotox sup,Ecoli rRNA inh,FN deposit inh,E-selectin induc,SIRT5 block,FGF22 binding
O=C(COC(=O)c1cccnc1)Nc1ccc2c(c1)OCO2,/,11.1,-19.8,/,1.5,43.3*
Clc1cccc(/C=N\Nc2nccs2)c1,-7.3,/,-0.7,/,-5.2,/
Cc1cc(C)c(C(=O)/C=C/c2cccc3ccccc23)c(=O)[nH]1,/,9.9,21.7,1.7,-4.6,0.2
COc1ccccc1C(=O)NC(=O)COC(=O)CN1C(=O)NC2(CCCCC2C)C1=O (centres undefined),/,9.0,3.1,0.2,-9.4,0.2
Cn1ccnc1SCC(=O)c1ccc(Cl)cc1,11.2,-32.1*,/,/,-15.4,-0.2
CO[C@@H]1CN(C)C(=O)c2cc(NS(=O)(=O)c3ccccc3C)ccc2OC[C@@H](C)NC[C@@H]1C,-2.0,2.2,-0.4,-0.2,-5.6,0.2
COc1ccc2c3c([nH]c2c1)[C@@H](CO)N(Cc1nccs1)CC31CN(C(=O)C2CC2)C1,/,2.0,/,0.2,-1.1,0.2
Cc1ccc(S(=O)(=O)NCCSc2nnnn2-c2cc(C)ccc2C)cc1,6.5,/,-8.0,/,/,/
C[C@@H]1CN([C@H](C)CO)C(=O)c2cccc(NC(=O)c3ccc(-c4nccs4)cc3)c2O[C@@H]1CN(C)C(=O)Nc1ccccc1,/,-5.4,/,2.6,5.7,3.2*
CCOC(=O)C(CC)Sc1ccc2nnc(CCNS(=O)(=O)c3ccccc3)n2n1 (centres undefined),/,8.1,3.1,3.3,-3.4,43.5*
CC(=O)c1ccc(OCc2cccc(C(F)(F)F)c2)cc1O,5.0,-11.4,-0.1,0.9,-2.8,43.1*
Cn1c2ccccc2c2ccc3c(c21)C(=O)C=CC3=O,/,-24.9*,-9.7,0.8,4.2,-0.3
Cc1ccc([C@@H]2CC=C(C(=O)O)CN2S(=O)(=O)c2ccccc2C)cc1,3.1,-25.2*,-2.6,0.1,0.9,-0.2
N#C[C@@H]1N[C@H](CO)[C@H]1c1ccc(C2=CCCC2)cc1,-2.7,4.0,10.0,0.0,0.5,0.0
COc1cc(C2c3[nH]c4ccccc4c3CCN2Cc2cn(C)nc2C)ccc1F (centres undefined),/,-15.8,7.7,/,-2.1,0.1
ON=C1c2ccccc2-c2ccccc21,-11.7,-48.9,6.7,-0.1,-2.0,0.2
C[C@@H]1CN([C@H](C)CO)C(=O)Cc2cc(NC(=O)Cc3ccccc3)ccc2O[C@H]1CN(C)S(=O)(=O)c1ccccc1,17.4,-0.8,/,-0.2,2.1,-0.1
Cc1ccc(NC(=O)C[n+]2cc(-c3ccc(C)cc3)n3c2CCC3)cc1,-193.5,/,0.2,0.4,-6.6,0.2
O=S(=O)(c1ccc(F)cc1)N1CCCCN2[C@H](CO)[C@@H](c3ccc(-c4ccccc4F)cc3)[C@H]2C1,/,/,/,/,22.1*,0.1
CCN(CC)CCNC(=O)c1ccc(NC(=O)/C=C/c2ccc3ccccc3n2)cc1,-39.9,0.0,/,-0.3,-0.3,1.6*
COc1ccccc1/C=C\C(=O)NCC(=O)N/N=C/c1ccc(O)cc1O,/,-28.6*,6.5,-0.3,-2.2,0.1
C[C@H]1CN([C@@H](C)CO)C(=O)Cc2cc(NC(=O)Nc3cccc4ccccc34)ccc2O[C@@H]1CN(C)Cc1ccc(Cl)c(Cl)c1,23.4,3.5,/,-1.3,15.8*,0.1
COCCNC(=O)C[C@H]1CC[C@@H]2[C@H](COC[C@H](O)CN2S(=O)(=O)c2ccccc2C)O1,-0.8,3.4,-11.0,0.2,9.6,-0.2
CCCOc1cc(C)c(Cl)cc1S(=O)(=O)N(CC)CC,108.5*,/,-30.9,/,/,/
Clc1ccccc1-c1nnc(CNC2CC2)o1,/,-0.2,-6.6,1.0,-4.2,43.6*
SMILES,Statin myotox sup,Ecoli rRNA inh,FN deposit inh,E-selectin induc,SIRT5 block,FGF22 binding
S=c1[nH]c2cc(Cl)ccc2s1,/,-25.5*,/,/,-9.9,-0.3
Cc1cc(/C=N\NC(=O)CC(=O)NC2CCCCC2)c(C)n1-c1ccc(Cl)c(Cl)c1,27.1,/,-0.9,/,/,/
O=C(c1ccc(Cl)cc1)C1CCCN(C(=O)/C=C/c2ccccn2)C1 (centres undefined),/,/,6.8,0.0,3.8,43.8*
COc1ccc(S(=O)(=O)NCc2cccnc2)c2ccccc12,93.8*,-2.2,-4.1,/,-1.8,-0.4
C[C@@H]1CN([C@@H](C)CO)C(=O)c2cc(NC(=O)C3CCCCC3)ccc2O[C@@H](C)CCCCO[C@H]1CN(C)C(=O)Cc1ccccc1,/,-1.6,/,-0.1,1.4,-0.2
C[C@H]1CN([C@@H](C)CO)C(=O)Cc2cc(NS(=O)(=O)c3cccs3)ccc2O[C@@H]1CN(C)C(=O)NC1CCCCC1,-11.8,3.6,-3.6,0.0,2.9,-0.3
C/C(N)=C(/C#N)C(=O)CSc1nnc(Nc2ccccc2)s1,/,-4.0,-6.4,-0.6,18.2*,0.1

# Assay outcomes as filed in PubChem.
